Measured values taken from ChEMBL document CHEMBL1145119, “Esters, retroesters, and a retroamide of palmitic acid: pool for the first selective inhibitors of N-palmitoylethanolamine-selective acid amidase” (J Med Chem, 2003).

How the values were obtained:
[1] = molecular target: N-acylethanolamine-hydrolyzing acid amidase (Rattus norvegicus) (UniProt Q5KTC7); test: Inhibition of N-palmitoylethanolamine-selective acid amidase (NPAA) from rat lung homogenates at 100 uM
[2] = molecular target: T1, Fatty-acid amide hydrolase 1 (Rattus norvegicus) (UniProt P97612); test: Inhibition of fatty acid amide hydrolase (FAAH) from rat brain homogenates at 10 uM; format: tissue-based
T1 sequence (whole entry): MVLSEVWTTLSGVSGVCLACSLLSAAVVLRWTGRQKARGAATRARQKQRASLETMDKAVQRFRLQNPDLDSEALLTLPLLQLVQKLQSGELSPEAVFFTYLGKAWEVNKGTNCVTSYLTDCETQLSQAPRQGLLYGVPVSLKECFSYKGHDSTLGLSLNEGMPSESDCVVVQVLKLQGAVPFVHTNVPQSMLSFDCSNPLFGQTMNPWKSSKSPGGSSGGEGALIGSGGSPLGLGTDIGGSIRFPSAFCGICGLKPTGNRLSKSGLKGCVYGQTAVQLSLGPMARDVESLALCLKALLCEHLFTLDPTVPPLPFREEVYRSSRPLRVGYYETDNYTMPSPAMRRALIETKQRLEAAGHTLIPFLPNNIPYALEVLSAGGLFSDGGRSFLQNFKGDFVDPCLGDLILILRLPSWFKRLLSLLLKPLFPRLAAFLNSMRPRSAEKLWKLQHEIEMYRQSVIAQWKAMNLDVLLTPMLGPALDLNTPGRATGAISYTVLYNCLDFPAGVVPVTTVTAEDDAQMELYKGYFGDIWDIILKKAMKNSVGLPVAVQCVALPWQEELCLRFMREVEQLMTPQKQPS
Outline: (§1)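 Hydrolysis of [3H]-anandamide by rat brain homogenate was measured at assay pH 7.6. Compound was mostly tested over 0.5–100 μM, and percent inhibition is given at 10 and 100 μM. A value below 0 means activity remaining exceeded 100%.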

[3] = molecular target: T1, Fatty-acid amide hydrolase 1 (Rattus norvegicus); test: Inhibition of fatty acid amide hydrolase (FAAH) from rat brain homogenates at 100 uM; format: tissue-based
Outline: as §1

[4] = molecular target: Cannabinoid receptor 1 (Homo sapiens) (UniProt P21554); test: Binding affinity against human Cannabinoid receptor 1 using CHO-hCB1 transfected cell membrane and [3H]CP-55940 as radioligand at 10 uM
Outline: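 Membranes from CHO cells transfected with human CB1 were incubated with 1 nM [3H]-CP55,940 and test compound at 10 μM. Nonspecific binding was defined with 10 μM HU-210. The value is percent inhibition of specific radioligand binding.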

[5] = molecular target: Cannabinoid receptor 2 (Homo sapiens) (UniProt P34972); test: Binding affinity against human CB2 receptor by using CHO-hCB2 transfected cell membrane [3H]WIN-55212-2 as radioligand at 10 uM
Outline: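 Membranes from CHO cells transfected with human CB2 were incubated with 1 nM [3H]-WIN55,212-2 and test compound at 10 μM. Nonspecific binding was defined with 10 μM HU-210. The value is percent inhibition of specific radioligand binding.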

RBL-2H3 [6] = test: Compound was tested for the inhibition of [3H]anandamide Uptake in RBL-2H3 cells at 30 uM; format: functional; settings: Rattus norvegicus
Outline: (§2)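 RBL-2H3 cells (passage 38) were preincubated with compound (10, 30 or 100 μM). They were then exposed to 2 μM [3H]-arachidonoyl-labeled anandamide for 8 min. Uptake was taken as accumulation in cell wells minus parallel cell-free wells. 200 μM AM404 served as positive control in every assay. The value is percent inhibition of uptake.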

[7] = molecular target: T1, Fatty-acid amide hydrolase 1 (Rattus norvegicus); test: Compound was tested for the inhibition of fatty acid amide hydrolase from rat brain homogenates at 10 uM in buffer A of pH 6 by using 10 uM [3H]ethanolamine-labeled anandamide as substrate
Outline: (§3)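 The rat brain homogenate FAAH assay used 10 μM [3H]-ethanolamine-labeled anandamide as substrate. Protein was 10 μg per assay at pH 6 and 3 μg at pH 9. Buffer A was 10 mM Tris-HCl and 1 mM EDTA with fatty acid-free BSA. Buffer B was 125 mM Tris, 1 mM EDTA, 0.2% glycerol, 0.02% Triton X-100 and 0.4 mM HEPES, without BSA. pH was adjusted with NaOH or HCl. Compounds were tested at 10, 30 and 100 μM. The value is percent inhibition.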

[8] = molecular target: T1, Fatty-acid amide hydrolase 1 (Rattus norvegicus); test: Compound was tested for the inhibition of fatty acid amide hydrolase from rat brain homogenates at 10 uM in buffer B of pH 6 by using 10 uM [3H]ethanolamine-labeled anandamide as substrate; format: tissue-based
Outline: as §3

[9] = molecular target: T1, Fatty-acid amide hydrolase 1 (Rattus norvegicus); test: Compound was tested for the inhibition of fatty acid amide hydrolase from rat brain homogenates at 10 uM in buffer B of pH 9 by using 100 uM [3H]ethanolamine-labeled anandamide as substrate; format: tissue-based
[10] = molecular target: T1, Fatty-acid amide hydrolase 1 (Rattus norvegicus); test: Compound was tested for the inhibition of fatty acid amide hydrolase from rat brain homogenates at 10 uM in buffer B of pH 6 by using 100 uM [3H]ethanolamine-labeled anandamide as substrate; format: tissue-based
[11] = molecular target: T1, Fatty-acid amide hydrolase 1 (Rattus norvegicus); test: Compound was tested for the inhibition of fatty acid amide hydrolase from rat brain homogenates at 10 uM in buffer A of pH 9 by using 10 uM [3H]ethanolamine-labeled anandamide as substrate; format: tissue-based
Outline: as §3

[12] = molecular target: T1, Fatty-acid amide hydrolase 1 (Rattus norvegicus); test: Compound was tested for the inhibition of fatty acid amide hydrolase from rat brain homogenates at 10 uM in buffer A of pH 9 by using 30 uM [3H]ethanolamine-labeled anandamide as substrate; format: tissue-based
RBL-2H3 [13] = test: Compound was tested for the inhibition of [3H]anandamide Uptake in RBL-2H3 cells at 100 uM; format: functional; settings: Rattus norvegicus
Outline: as §2

RBL-2H3 [14] = test: Compound was tested for the inhibition of [3H]anandamide Uptake in RBL-2H3 cells at 10 uM; format: functional; settings: Rattus norvegicus
Outline: as §2

[15] = molecular target: T1, Fatty-acid amide hydrolase 1 (Rattus norvegicus); test: Compound was tested for the inhibition of fatty acid amide hydrolase from rat brain homogenates at 10 uM in buffer A of pH 9 by using 100 uM [3H]ethanolamine-labeled anandamide as substrate; format: tissue-based
[16] = molecular target: T1, Fatty-acid amide hydrolase 1 (Rattus norvegicus); test: Compound was tested for the inhibition of fatty acid amide hydrolase from rat brain homogenates at 10 uM in buffer B of pH 9 by using 10 uM [3H]ethanolamine-labeled anandamide as substrate; format: tissue-based
Outline: as §3

[17] = molecular target: T1, Fatty-acid amide hydrolase 1 (Rattus norvegicus); test: Compound was tested for the inhibition of fatty acid amide hydrolase from rat brain homogenates at 10 uM in buffer A of pH 6 by using 100 uM [3H]ethanolamine-labeled anandamide as substrate; format: tissue-based
[18] = molecular target: T1, Fatty-acid amide hydrolase 1 (Rattus norvegicus); test: Compound was tested for the inhibition of fatty acid amide hydrolase from rat brain homogenates at 10 uM in buffer A of pH 6 by using 30 uM [3H]ethanolamine-labeled anandamide as substrate; format: tissue-based
Rattus norvegicus = species on record: Rattus norvegicus; test: Compound was tested for the inhibition of N-palmitoylethanolamine-selective acid amidase (NPAA) from rat lung homogenates at 100 uM
Outline: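 Enzyme (12 μg protein) was solubilized from the 12 000 × g pellet of rat lung homogenate. It was incubated with 100 μM [14C]-N-palmitoylethanolamine (10 000 cpm) and 100 μM compound for 30 min at 37 °C. Buffer was 50 mM citrate–sodium phosphate, pH 5.0, with 3 mM DTT and 0.1% Triton X-100. Radioactivity was read by imaging scan. The value is percent inhibition.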

Sequence of Cannabinoid receptor 2 (Homo sapiens) (P34972 whole entry): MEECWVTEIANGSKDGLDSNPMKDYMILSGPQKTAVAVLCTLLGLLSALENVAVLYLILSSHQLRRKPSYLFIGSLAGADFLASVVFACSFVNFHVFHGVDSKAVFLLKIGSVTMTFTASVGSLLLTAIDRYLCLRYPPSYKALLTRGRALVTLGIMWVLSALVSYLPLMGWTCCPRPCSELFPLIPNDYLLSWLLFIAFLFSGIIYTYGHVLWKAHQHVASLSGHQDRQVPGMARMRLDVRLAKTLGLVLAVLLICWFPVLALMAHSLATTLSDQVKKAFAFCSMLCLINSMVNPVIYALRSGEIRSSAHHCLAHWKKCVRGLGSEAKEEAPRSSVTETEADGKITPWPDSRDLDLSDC
Sequence of N-acylethanolamine-hydrolyzing acid amidase (Rattus norvegicus) (Q5KTC7 whole entry, looked up): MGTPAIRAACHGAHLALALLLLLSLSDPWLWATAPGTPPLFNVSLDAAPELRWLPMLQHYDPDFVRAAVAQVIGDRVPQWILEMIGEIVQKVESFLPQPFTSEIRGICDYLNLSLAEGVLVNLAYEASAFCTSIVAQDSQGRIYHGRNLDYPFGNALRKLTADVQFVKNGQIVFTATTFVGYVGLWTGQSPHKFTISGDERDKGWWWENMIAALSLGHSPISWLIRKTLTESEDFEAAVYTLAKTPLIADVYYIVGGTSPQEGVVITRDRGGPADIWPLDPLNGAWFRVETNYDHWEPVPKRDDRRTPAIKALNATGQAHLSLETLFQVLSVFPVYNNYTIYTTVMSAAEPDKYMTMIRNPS
Sequence of Cannabinoid receptor 1 (Homo sapiens) (P21554 whole entry): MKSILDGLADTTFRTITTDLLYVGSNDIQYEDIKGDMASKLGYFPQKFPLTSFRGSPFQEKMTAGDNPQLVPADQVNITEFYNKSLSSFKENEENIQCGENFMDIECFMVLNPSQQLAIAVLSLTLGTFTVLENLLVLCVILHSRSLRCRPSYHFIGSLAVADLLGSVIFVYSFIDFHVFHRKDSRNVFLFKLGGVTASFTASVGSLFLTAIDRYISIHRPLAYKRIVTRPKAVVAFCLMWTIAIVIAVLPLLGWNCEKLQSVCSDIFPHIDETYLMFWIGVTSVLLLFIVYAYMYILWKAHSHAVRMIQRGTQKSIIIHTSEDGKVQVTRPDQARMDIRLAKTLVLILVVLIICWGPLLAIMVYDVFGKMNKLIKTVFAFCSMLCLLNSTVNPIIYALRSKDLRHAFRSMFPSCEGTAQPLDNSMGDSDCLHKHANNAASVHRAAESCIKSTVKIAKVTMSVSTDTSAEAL

SMILES	inhibition [1] [%]	inhibition [2] [%]	inhibition [3] [%]	inhibition [4] [%]	inhibition [5] [%]	inhibition at 30 µM (RBL-2H3 [6]) [%]	inhibition [7] [%]	inhibition [8] [%]	inhibition [9] [%]	inhibition [10] [%]	inhibition [11] [%]	inhibition [12] [%]	inhibition at 100 µM (RBL-2H3 [13]) [%]	inhibition at 10 µM (RBL-2H3 [14]) [%]	inhibition [15] [%]	inhibition [16] [%]	inhibition [17] [%]	inhibition [18] [%]	inhibition (Rattus norvegicus) [%]
CCCCCCCCCCCCCCCC(=O)OCCCl	55	27	45	14	6														
CCCCCCCCCCCCCCCC(=O)NC(C)C	25	30	52	25	12														
CCCCCCCCCCCCCCCC(=O)OC(C)(C)C	23	< 0	< 0	14	14														
CCCCCCCCCCCCCCCC(=O)NCCO	34	49	68	24	14														
CCCCCCCCCCCCCCCNC(=O)CCO	77	< 0	8	4	3	13	8	11	< 0	16	20	5	28	8	7	6	2		
CCCCCCCCCCCCCCCCOC(=O)CC [HEXADECYLPROPIONATE]	71	< 0	< 0	12	2	12	2	5	< 0	< 0	26	21	15	11	4	< 0	< 0	< 0	
CCCCCCCCCCCCCCCC(=O)OCc1ccccc1	50	6	24	5	5														
CCCCCCCCCCCCCCCC(=O)NC	30	35	68	3	8														
CCCCCCCCCCCCCCCCOC(C)=O	68	< 0	< 0	10	9														
CCCCCCCCCCCCCCCC(=O)OCCBr	45	19	31	2	2														
CCCCCCCCCCCCCCCC(=O)NC1CCCCC1	23	8	11	34	8														
CCCCCCCCCCCCCCCC(=O)OC		18	69	11	14														64
CCCCCCCCCCCCCCCC(=O)OC(C)C	44	< 0	< 0	8	0.5														
C=CCOC(=O)CCCCCCCCCCCCCCC	48	16	36	2	1														
CCCCCCCCCCCCCCCC(=O)OC1CCCCC1 [CYCLOHEXYL PALMITATE]	84	6	36	14	6	16	8	20	46	51	5	17	29	5	12	12	37	2	
